From ChEMBL document CHEMBL5653631, “A Potent and Selective ULK1 Inhibitor Suppresses Autophagy and Sensitizes Cancer Cells to Nutrient Stress” (iScience, 2018)
Each block holds one compound with its values, some of them ahead of it.

How the values were obtained:
[1] = target: T1, Activin receptor type-1B (Homo sapiens) (UniProt P36896); assay: Inhibition of human recombinant ALK4 at 500 nM in presence of ATP by radiometric assay relative to control
T1 sequence (whole entry): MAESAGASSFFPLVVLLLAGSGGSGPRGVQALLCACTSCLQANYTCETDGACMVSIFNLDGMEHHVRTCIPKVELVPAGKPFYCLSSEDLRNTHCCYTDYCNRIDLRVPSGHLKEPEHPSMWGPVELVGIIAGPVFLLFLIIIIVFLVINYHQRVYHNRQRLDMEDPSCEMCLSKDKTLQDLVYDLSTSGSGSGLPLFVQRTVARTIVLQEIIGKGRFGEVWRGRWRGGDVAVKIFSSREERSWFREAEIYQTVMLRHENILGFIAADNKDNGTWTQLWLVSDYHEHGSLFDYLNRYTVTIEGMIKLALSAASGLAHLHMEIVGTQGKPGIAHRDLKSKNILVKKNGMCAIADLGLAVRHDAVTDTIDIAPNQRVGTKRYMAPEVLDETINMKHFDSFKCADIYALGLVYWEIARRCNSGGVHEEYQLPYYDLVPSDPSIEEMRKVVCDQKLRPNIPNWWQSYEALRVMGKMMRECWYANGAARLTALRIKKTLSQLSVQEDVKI
Method in brief: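 Panel of 327 recombinant human kinases, each assayed in vitro by radiometric activity assay in duplicate at a single inhibitor concentration per compound, chosen with reference to its ULK1 inhibition. Activity remaining was expressed as percent of vehicle control, and percent inhibition was calculated as 100 minus percent activity remaining.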

[2] = target: Ribosomal protein S6 kinase alpha-6 (Homo sapiens) (UniProt Q9UK32); assay: Inhibition of human recombinant RSK4 at 500 nM related to control ULK1
[3] = target: Mitogen-activated protein kinase 10 (Homo sapiens) (UniProt P53779); assay: Inhibition of human recombinant JNK3 at 500 nM related to control ULK1
[4] = target: Serine/threonine-protein kinase pim-1 (Homo sapiens) (UniProt P11309); assay: Inhibition of human recombinant PIM1 at 500 nM related to control ULK1
[5] = target: Tyrosine-protein kinase JAK2 (Homo sapiens) (UniProt O60674); assay: Inhibition of human recombinant JAK2 at 500 nM in presence of ATP by radiometric assay relative to control
[6] = target: Dual specificity tyrosine-phosphorylation-regulated kinase 1A (Homo sapiens) (UniProt Q13627); assay: Inhibition of human recombinant DYRK1A at 15 nM in presence of ATP by radiometric assay relative to control
[7] = target: Ribosomal protein S6 kinase alpha-6 (Homo sapiens) (UniProt Q9UK32); assay: Inhibition of human recombinant RSK4 at 15 nM in presence of ATP by radiometric assay relative to control
[8] = target: Serine/threonine-protein kinase MAK (Homo sapiens) (UniProt P20794); assay: Inhibition of human recombinant MAK at 15 nM related to control ULK1
[9] = target: SRSF protein kinase 1 (Homo sapiens) (UniProt Q96SB4); assay: Inhibition of human recombinant SRPK1 at 15 nM in presence of ATP by radiometric assay relative to control
[10] = target: T2, Discoidin domain-containing receptor 2 (Homo sapiens) (UniProt Q16832); assay: Inhibition of human recombinant DDR2 at 40 nM in presence of ATP by radiometric assay relative to control
T2 sequence (whole entry): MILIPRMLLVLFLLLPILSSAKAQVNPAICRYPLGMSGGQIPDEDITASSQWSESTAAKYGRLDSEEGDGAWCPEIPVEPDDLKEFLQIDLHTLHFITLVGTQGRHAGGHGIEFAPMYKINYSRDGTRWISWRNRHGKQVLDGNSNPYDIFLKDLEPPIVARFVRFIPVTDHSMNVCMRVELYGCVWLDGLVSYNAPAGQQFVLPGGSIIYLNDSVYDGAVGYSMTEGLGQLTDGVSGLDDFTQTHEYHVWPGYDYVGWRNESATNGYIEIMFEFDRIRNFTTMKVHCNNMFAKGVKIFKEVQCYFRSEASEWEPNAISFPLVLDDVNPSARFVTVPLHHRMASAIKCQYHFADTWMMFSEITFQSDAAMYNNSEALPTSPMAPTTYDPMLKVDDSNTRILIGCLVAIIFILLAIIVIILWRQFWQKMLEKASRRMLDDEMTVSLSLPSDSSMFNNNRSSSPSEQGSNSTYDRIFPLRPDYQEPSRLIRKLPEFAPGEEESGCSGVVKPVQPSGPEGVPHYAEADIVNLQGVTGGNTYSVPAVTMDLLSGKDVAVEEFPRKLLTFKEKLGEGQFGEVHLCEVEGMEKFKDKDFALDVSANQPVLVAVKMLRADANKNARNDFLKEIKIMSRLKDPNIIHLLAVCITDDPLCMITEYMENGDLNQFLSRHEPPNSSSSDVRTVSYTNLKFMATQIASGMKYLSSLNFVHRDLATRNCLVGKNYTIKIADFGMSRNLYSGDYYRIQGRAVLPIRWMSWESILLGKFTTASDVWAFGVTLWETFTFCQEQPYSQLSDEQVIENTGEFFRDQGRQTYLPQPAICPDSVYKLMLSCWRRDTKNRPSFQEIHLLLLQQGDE

[11] = target: T3, NUAK family SNF1-like kinase 1 (Homo sapiens) (UniProt O60285); assay: Inhibition of human recombinant NuaK1 at 40 nM related to control ULK1
T3 sequence (whole entry): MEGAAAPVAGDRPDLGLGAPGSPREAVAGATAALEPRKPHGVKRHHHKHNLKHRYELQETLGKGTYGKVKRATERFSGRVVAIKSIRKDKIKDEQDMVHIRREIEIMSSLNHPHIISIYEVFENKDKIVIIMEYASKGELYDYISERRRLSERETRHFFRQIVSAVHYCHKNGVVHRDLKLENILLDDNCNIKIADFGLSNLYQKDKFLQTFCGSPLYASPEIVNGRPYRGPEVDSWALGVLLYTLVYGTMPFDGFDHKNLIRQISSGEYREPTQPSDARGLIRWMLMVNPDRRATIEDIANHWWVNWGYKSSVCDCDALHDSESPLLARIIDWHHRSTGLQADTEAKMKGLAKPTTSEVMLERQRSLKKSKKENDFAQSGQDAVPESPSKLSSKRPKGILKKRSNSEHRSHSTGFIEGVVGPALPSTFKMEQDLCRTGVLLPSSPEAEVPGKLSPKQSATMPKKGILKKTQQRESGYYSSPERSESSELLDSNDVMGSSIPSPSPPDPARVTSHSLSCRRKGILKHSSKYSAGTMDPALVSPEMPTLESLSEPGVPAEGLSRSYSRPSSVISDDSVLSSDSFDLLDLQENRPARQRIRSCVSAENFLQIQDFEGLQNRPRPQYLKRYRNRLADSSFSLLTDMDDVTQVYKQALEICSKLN

[12] = target: cAMP-dependent protein kinase catalytic subunit beta (Homo sapiens) (UniProt P22694); assay: Inhibition of human recombinant PKACbeta at 40 nM in presence of ATP by radiometric assay relative to control
[13] = target: Leukocyte tyrosine kinase receptor (Homo sapiens) (UniProt P29376); assay: Inhibition of human recombinant LTK at 40 nM related to control ULK1
Leukocyte tyrosine kinase receptor (Homo sapiens), sequence (P29376 whole entry): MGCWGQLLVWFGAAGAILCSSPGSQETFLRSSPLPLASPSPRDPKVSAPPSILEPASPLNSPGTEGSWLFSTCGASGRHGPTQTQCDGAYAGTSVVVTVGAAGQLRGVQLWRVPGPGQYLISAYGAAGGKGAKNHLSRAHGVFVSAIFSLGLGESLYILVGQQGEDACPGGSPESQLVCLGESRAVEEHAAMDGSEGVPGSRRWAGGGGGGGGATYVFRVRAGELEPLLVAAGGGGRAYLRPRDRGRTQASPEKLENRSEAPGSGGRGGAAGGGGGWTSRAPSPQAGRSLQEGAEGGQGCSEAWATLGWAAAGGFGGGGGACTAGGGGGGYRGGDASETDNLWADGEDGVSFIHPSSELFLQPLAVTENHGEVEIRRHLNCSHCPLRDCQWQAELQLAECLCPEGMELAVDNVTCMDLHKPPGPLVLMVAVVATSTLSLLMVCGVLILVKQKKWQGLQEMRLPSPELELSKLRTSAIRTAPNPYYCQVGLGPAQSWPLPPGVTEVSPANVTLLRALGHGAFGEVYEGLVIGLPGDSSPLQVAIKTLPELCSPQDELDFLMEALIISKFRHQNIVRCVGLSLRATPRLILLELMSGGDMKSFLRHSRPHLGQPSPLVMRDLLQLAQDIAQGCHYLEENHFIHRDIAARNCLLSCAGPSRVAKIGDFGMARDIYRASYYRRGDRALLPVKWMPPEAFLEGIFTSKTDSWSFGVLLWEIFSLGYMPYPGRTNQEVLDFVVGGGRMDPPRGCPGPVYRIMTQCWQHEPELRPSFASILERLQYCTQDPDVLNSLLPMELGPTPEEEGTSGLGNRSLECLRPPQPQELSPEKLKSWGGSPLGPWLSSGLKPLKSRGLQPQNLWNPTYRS

Ribosomal protein S6 kinase alpha-6 (Homo sapiens), sequence (Q9UK32 whole entry): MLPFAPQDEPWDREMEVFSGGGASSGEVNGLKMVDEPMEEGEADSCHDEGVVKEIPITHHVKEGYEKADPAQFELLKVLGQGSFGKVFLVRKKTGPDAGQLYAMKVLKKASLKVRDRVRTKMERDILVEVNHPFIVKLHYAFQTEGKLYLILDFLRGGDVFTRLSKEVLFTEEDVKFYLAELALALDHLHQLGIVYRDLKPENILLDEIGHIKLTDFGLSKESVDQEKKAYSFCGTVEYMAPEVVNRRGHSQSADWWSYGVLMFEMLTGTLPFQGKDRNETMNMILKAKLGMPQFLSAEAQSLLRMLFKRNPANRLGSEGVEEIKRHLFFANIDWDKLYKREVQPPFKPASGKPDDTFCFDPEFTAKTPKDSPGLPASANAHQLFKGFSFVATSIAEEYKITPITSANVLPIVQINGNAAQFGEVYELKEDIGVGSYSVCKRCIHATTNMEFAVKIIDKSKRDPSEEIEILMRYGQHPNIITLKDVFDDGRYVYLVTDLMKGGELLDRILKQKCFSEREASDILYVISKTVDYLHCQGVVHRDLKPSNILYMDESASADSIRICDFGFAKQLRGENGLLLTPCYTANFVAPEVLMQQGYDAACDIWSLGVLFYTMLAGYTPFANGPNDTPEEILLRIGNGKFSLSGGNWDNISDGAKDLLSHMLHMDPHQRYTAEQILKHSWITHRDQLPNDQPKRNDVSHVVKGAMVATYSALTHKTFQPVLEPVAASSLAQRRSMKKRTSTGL
SRSF protein kinase 1 (Homo sapiens), sequence (Q96SB4 whole entry, the tested form may be a part): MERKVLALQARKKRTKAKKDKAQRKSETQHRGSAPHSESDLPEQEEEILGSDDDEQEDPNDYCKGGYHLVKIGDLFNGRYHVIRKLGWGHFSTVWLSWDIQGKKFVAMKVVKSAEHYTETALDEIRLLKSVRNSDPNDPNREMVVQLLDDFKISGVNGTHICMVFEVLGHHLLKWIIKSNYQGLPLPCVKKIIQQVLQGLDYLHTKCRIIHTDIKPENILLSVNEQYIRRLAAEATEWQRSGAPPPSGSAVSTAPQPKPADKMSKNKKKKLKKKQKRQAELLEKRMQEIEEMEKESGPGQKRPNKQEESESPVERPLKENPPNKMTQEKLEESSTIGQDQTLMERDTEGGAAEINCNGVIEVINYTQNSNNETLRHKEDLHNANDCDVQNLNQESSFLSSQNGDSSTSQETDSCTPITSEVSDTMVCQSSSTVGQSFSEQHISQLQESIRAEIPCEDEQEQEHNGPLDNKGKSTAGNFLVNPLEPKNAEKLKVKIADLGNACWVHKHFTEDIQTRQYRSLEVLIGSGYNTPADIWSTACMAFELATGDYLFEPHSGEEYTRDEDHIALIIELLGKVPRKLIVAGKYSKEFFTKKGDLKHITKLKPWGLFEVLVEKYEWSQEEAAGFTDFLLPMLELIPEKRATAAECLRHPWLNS
Serine/threonine-protein kinase MAK (Homo sapiens), sequence (P20794 whole entry, looked up): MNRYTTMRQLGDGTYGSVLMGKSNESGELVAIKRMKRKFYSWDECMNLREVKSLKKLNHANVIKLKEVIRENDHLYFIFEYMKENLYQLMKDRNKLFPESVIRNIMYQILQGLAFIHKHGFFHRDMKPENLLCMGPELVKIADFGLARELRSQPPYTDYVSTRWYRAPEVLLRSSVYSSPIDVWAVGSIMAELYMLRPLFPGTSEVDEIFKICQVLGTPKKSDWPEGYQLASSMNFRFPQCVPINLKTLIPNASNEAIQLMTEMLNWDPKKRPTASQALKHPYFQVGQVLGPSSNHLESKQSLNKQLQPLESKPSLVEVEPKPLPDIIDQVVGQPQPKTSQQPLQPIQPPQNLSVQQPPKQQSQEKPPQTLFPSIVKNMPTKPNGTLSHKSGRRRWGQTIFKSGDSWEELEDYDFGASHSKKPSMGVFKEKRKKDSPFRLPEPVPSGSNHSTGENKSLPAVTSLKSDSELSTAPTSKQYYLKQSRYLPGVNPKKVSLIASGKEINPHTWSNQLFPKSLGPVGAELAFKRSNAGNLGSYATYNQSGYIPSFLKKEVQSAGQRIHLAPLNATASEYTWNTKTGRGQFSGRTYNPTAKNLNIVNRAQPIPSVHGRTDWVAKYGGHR
Mitogen-activated protein kinase 10 (Homo sapiens), sequence (P53779 whole entry): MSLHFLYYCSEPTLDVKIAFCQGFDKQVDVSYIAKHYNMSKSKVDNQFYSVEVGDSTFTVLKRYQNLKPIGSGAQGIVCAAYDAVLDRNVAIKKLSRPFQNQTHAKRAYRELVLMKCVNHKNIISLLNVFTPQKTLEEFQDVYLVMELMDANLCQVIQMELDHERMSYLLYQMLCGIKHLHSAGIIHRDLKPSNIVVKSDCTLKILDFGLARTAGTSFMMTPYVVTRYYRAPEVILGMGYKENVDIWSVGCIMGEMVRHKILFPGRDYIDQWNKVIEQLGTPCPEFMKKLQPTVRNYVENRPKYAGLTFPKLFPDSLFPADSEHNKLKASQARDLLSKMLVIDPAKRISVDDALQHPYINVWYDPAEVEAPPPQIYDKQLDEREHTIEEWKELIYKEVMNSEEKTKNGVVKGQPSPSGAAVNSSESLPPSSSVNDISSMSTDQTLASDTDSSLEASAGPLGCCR
Tyrosine-protein kinase JAK2 (Homo sapiens), sequence (O60674 whole entry): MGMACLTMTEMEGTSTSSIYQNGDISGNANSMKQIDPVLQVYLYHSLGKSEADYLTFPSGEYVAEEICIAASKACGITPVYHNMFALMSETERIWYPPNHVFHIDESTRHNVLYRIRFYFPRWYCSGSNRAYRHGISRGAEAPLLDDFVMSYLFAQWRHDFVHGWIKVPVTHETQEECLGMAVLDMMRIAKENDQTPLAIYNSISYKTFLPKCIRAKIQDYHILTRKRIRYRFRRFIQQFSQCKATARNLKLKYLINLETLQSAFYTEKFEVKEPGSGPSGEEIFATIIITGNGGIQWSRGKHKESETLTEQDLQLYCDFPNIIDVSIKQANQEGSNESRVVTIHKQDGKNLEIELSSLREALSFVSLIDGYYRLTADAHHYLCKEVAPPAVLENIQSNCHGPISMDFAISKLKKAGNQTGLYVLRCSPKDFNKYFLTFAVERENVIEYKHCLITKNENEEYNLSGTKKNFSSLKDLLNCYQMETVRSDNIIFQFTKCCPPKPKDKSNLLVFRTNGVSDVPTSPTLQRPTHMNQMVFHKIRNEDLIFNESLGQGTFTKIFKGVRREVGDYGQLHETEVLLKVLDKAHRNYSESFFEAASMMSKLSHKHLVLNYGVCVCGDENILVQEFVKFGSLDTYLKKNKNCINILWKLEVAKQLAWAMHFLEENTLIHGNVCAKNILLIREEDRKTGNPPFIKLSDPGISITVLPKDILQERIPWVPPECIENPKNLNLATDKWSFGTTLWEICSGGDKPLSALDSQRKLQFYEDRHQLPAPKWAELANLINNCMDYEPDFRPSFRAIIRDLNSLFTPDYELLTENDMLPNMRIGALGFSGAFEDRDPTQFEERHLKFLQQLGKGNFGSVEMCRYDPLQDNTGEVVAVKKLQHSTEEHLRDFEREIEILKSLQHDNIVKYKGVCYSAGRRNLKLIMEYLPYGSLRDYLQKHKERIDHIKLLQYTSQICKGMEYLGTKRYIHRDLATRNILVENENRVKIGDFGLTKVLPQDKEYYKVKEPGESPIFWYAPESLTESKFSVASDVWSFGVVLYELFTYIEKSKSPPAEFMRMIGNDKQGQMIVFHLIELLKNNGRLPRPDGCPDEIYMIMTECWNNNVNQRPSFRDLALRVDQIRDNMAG
Serine/threonine-protein kinase pim-1 (Homo sapiens), sequence (P11309 whole entry, looked up): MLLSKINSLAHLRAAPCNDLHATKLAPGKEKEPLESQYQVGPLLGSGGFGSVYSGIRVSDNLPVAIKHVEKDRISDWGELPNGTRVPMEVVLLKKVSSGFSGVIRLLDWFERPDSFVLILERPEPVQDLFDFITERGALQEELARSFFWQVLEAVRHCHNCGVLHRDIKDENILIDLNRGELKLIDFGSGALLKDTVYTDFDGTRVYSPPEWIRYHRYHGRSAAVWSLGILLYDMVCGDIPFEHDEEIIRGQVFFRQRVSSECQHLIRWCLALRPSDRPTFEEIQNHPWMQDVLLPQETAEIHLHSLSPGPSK

inhibition [1]: 15%
fold change (FC) [2]: 0.45
fold change (FC) [3]: 0.04
fold change (FC) [4]: 0.03
inhibition [5]: 78%
Compound: CNC(=O)c1ccccc1Oc1nc(Nc2cc(OC)c(OC)c(OC)c2)ncc1Br

inhibition [6]: 73%
inhibition [7]: 0%
fold change (FC) [8]: 0.06
inhibition [9]: 0%
Compound: CC(C)[C@H](NC(=O)c1cc(-c2cnn3cc(-c4ccc(OCCN5CCCCC5)cc4)cnc23)cs1)C(F)(F)F

inhibition [10]: 0%
fold change (FC) [11]: 0.07
inhibition [12]: 0%
fold change (FC) [13]: 0
Compound: O=C(N[C@@H](C1CC1)C(F)(F)F)c1cc(-c2cnn3cc(-c4ccc(F)cc4)cnc23)cs1
